This note sets out measurements from the array DNA melting data of Ke et al. (doi:10.1101/2024.01.08.574731).

Series [1] is described as follows: folding enthalpy; higher = less favourable; fluorescence melt of hairpins on a sequencing array, two-state fit. Conditions: sodium 0.088 M. The essentials: (§1)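 Library hairpins on a sequenced MiSeq flow cell carried annealed Cy3 and quencher oligos, and their Cy3 fluorescence was imaged in 50 mM Na-HEPES pH 8.0 with 25 mM NaCl, in 2.5 °C steps up to 60 °C. Signals were normalised to Cy3 before quenching and to control constructs. Melting temperature and folding enthalpy were obtained from bootstrapped two-state fits, combined by inverse-variance weighting across four replicates, and the fitted temperatures were then raised by 9.35 °C to match UV melts.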

A short description of series [2]: melting temperature; fluorescence melt of hairpins on a sequencing array, two-state fit, raised by 9.35 °C to match UV melts. As to conditions: sodium 0.088 M. The essentials: as §1

Turning to GCCCAACCGAAAGGTGGC (((..(((....)))))), the folding enthalpy in series [1] is -18.8 kcal/mol. For the same sequence, the Tm in series [2] turned out to be 51.6 °C.
On the same counts, the results for GGGGTCGCGAAAGCGCCC (((..(((....)))))) are -16.4 kcal/mol and 60.7 °C.
Consider GGACGCGAAAGCGTTCC ((((((....))).))), for which, in series [1], the folding enthalpy is -14.1 kcal/mol. Moreover, in series [2], the Tm worked out at 61.8 °C.
On the same counts, the results for GGCTAAGGAAACTTAGCC (((((((....))))))) are -37.7 kcal/mol and 60.8 °C.
As to GAGTCGGGAAACTGACTC (((((.(....).))))), the folding enthalpy in series [1] is -40.2 kcal/mol. In series [2], the Tm amounted to 52.6 °C.
For GTGGACGAAAGTCTCCAC ((((((....)))..))) the same measures were -17.2 kcal/mol and 38.8 °C.
On the same counts, the results for GGATCGGGAAACCGATTC (.(((((....))))).) are -26.6 kcal/mol and 50.6 °C.
Regarding GCGACGACTCGC ((((....)))), the folding enthalpy in series [1] was -17 kcal/mol. For the same sequence, in series [2], the Tm worked out at 45.8 °C.
For GTACCAGGAAACTGGTAC (((((((....))))))) the same measures were -40.4 kcal/mol and 62.2 °C.
In the case of GCCCAGCGAAAGCTGTGC ((.((((....)))).)), the folding enthalpy in series [1] is -16 kcal/mol. Further, the Tm in series [2] turned out to be 61 °C.
For GCCTTTTCGAAAGAAGGC (((..(((....)))))) the same measures were -30.4 kcal/mol and 42.7 °C.
Consider GTCGTGGGAAACCACGGC (.(((((....))))).), for which the folding enthalpy in series [1] is -40.4 kcal/mol. Also, the Tm in series [2] worked out at 59.9 °C.
For GCACTCGAAAGAGAGTGC ((((((....)))..))) the same measures were -38.7 kcal/mol and 59.9 °C.
GTCGCAGGAAACTGCGGC (.(((((....))))).): the folding enthalpy in series [1] is -32.2 kcal/mol. For the same sequence, the Tm in series [2] came to 64.5 °C.
Regarding GAGCACGAAAGTGTACTC ((((((....)))..))), the folding enthalpy in series [1] is -15.4 kcal/mol. Besides, in series [2], the Tm was found to be 37.5 °C.
For GCAAGCGAAAGCTAGTGC ((((((....)))..))) the same measures were -17.8 kcal/mol and 39.9 °C.
On the same counts, the results for GATCTCCGAAAGGACATC (((.(((....))).))) are -17 kcal/mol and 30.4 °C.
In the case of GCTTAGCGAAAGCTGCGC ((..(((....)))..)), the folding enthalpy in series [1] was -19.3 kcal/mol. The Tm in series [2] stood at 54.9 °C.
For GCTAGCGAAAGCTGCAGC ((((((....)))..))) the same measures were -13.2 kcal/mol and 46 °C.
Regarding GCTAACGAAAGTTGGAGC ((((((....)))..))), the folding enthalpy in series [1] was -19.9 kcal/mol. Further, in series [2], the Tm was found to be 33.1 °C.
With GAAGCCGAAAGGCGATTC ((((((....)))..))), the folding enthalpy in series [1] is -14.9 kcal/mol. Further, in series [2], the Tm came out at 58 °C.
Turning to GTCAAAGCGAAAGCTGAC (((..(((....)))))), the folding enthalpy in series [1] is -21.2 kcal/mol. In series [2], the Tm came to 48.1 °C.
Take GATCATTCCGATGATC ((((((....)))))): in series [1], the folding enthalpy was -41.3 kcal/mol. For the same sequence, in series [2], the Tm came to 49.1 °C.
Turning to GATCATGATATGATC ((((((...)))))), the folding enthalpy in series [1] was -31.3 kcal/mol. Moreover, the Tm in series [2] was found to be 48.4 °C.
On the same counts, the results for GATCTCCCAAGAGATC ((((((....)))))) are -34.3 kcal/mol and 53.4 °C.
On the same counts, the results for GTACTCGGAAACGGGTAC ((((.((....)).)))) are -42.6 kcal/mol and 50.6 °C.
On the same counts, the results for GCGAAGCGAAAGCTCGGC ((..(((....)))..)) are -8.3 kcal/mol and 43.5 °C.
As to GATCCCCGCGGGGATC ((((((....)))))), in series [1], the folding enthalpy was -38.8 kcal/mol. Further, the Tm in series [2] came to 67.4 °C.
On the same counts, the results for GGTAGCGAAAGCTGCACC ((((((....)))..))) are -13.2 kcal/mol and 39 °C.
With GTAGCCGAAAGGCTCTAC ((((((....)))..))), the folding enthalpy in series [1] was -8.79 kcal/mol. Besides, the Tm in series [2] was 38.6 °C.
In the case of GATCTATACATAGATC ((((((....)))))), the folding enthalpy in series [1] was -37.1 kcal/mol. The Tm in series [2] stood at 46.4 °C.
On the same counts, the results for GTCATTGGAAACAATGAC (((((((....))))))) are -41.8 kcal/mol and 58.3 °C.
On the same counts, the results for GACCACGGAAACGTGGCC (.(((((....))))).) are -13.3 kcal/mol and 49.9 °C.
For the sequence GATCTGGTACAGATC ((((((...)))))), in series [1], the folding enthalpy was -41.3 kcal/mol. The Tm in series [2] was determined as 60.8 °C.
Consider GGGCTTGGAAACAAACCC (((.(((....))).))), for which the folding enthalpy in series [1] is -32.8 kcal/mol. In addition, the Tm in series [2] was 43.8 °C.
Consider GGACGGCGAAAGCCTTCC (((.(((....))).))), for which the folding enthalpy in series [1] was -22.6 kcal/mol. Moreover, in series [2], the Tm stood at 52.5 °C.
In the case of GTTGGGCGAAAGCCTAAC (((.(((....))).))), the folding enthalpy in series [1] is -23.1 kcal/mol. The Tm in series [2] is 54.9 °C.
Consider GCTAACGAAAGTTACAGC ((((((....)))..))), for which the folding enthalpy in series [1] was -18.3 kcal/mol. For the same sequence, the Tm in series [2] is 35.1 °C.
On the same counts, the results for GCATACGAAAGTAGGTGC ((((((....)))..))) are -27.1 kcal/mol and 40.4 °C.
As to GATCCTGAAGAGGATC ((((((....)))))), the folding enthalpy in series [1] is -36.2 kcal/mol. In addition, the Tm in series [2] is 55.4 °C.
For GATCACCGACGTGATC ((((((....)))))) the same measures were -32.5 kcal/mol and 54.5 °C.
For GCCGGCGAAAGCCACGGC ((((((....)))..))) the same measures were -21.5 kcal/mol and 63.4 °C.
On the same counts, the results for GATCGTGGAAACGCGATC (((((.(....).))))) are -39.9 kcal/mol and 55.6 °C.
Consider GGGCTTGGAAACAAGCTC (.(((((....))))).), for which the folding enthalpy in series [1] is -31.2 kcal/mol. Besides, the Tm in series [2] was found to be 54.9 °C.
On the same counts, the results for GTGGCACGAAAGTGTCAC (((.(((....))).))) are -42 kcal/mol and 67.2 °C.
For GGAGTAGAAATACTCC ((((((....)))))) the same measures were -32.6 kcal/mol and 52 °C.
For GCTCACTCGAAAGAGAGC (((..(((....)))))) the same measures were -25.1 kcal/mol and 41.6 °C.
GATCAAAGTCTTGATC ((((((....)))))): the folding enthalpy in series [1] is -31.1 kcal/mol. For the same sequence, the Tm in series [2] was 41.7 °C.
With GTGTTCCGAAAGGATCAC (((.(((....))).))), the folding enthalpy in series [1] was -34.4 kcal/mol. In series [2], the Tm was determined as 51.5 °C.
On the same counts, the results for GATCGACAATCGATC ((((((...)))))) are -29.4 kcal/mol and 46.6 °C.
For GATCTGTAGCCAGATC ((((((....)))))) the same measures were -34.1 kcal/mol and 48.6 °C.
On the same counts, the results for GCTCCGCGAAAGCGCCGC ((..(((....)))..)) are -6.58 kcal/mol and 28.9 °C.
Take GTCCACGAAAGTGCCGAC ((((((....)))..))): the folding enthalpy in series [1] is -12.8 kcal/mol. Further, the Tm in series [2] turned out to be 31.5 °C.
In the case of GTGTTCGGAAACGAATAC ((.((((....)))).)), in series [1], the folding enthalpy was -31.7 kcal/mol. Also, the Tm in series [2] turned out to be 49.2 °C.
Regarding GACTTCCGAAAGGAGGTC (((.(((....))).))), in series [1], the folding enthalpy is -36.6 kcal/mol. Further, in series [2], the Tm is 54.8 °C.
Take GAAATGGAAACATTTC ((((((....)))))): the folding enthalpy in series [1] is -30.2 kcal/mol. Also, in series [2], the Tm amounted to 46.7 °C.
On the same counts, the results for GGCTATGGAAACATAGCC (((((((....))))))) are -37.6 kcal/mol and 66.1 °C.
On the same counts, the results for GTAGAACGAAAGTTTTAC (((.(((....))).))) are -30.6 kcal/mol and 40.2 °C.
On the same counts, the results for GCCTAGACGAAAGTCGGC (((..(((....)))))) are -21.6 kcal/mol and 53.3 °C.
As for GACCTCCGAAAGGATGTC (((.(((....))).))), the folding enthalpy in series [1] is -32.4 kcal/mol. The Tm in series [2] amounted to 47.3 °C.
Take GATCCAATACTGGATC ((((((....)))))): in series [1], the folding enthalpy was -40 kcal/mol. In addition, the Tm in series [2] is 48.6 °C.
As for GAAGCCGGAAACGGCCTC ((.((((....)))).)), in series [1], the folding enthalpy is -10 kcal/mol. In addition, the Tm in series [2] was 39.2 °C.
On the same counts, the results for GGGCCGCCGAAAGGCCCC (((..(((....)))))) are -13.6 kcal/mol and 64.1 °C.
On the same counts, the results for GCGAGATCGAAAGATCGC (((..(((....)))))) are -24.3 kcal/mol and 52.1 °C.
For GACCGCCGAAAGGCCGTC (((.(((....))).))), in series [1], the folding enthalpy is -18.8 kcal/mol. For the same sequence, the Tm in series [2] was found to be 50.7 °C.
For GGAAGTCGAAAGACGTCC (((.(((....))).))) the same measures were -23.7 kcal/mol and 52.2 °C.
For GTTAACGAAAGTTCAAC ((((((....))).))) the same measures were -12.2 kcal/mol and 26.5 °C.
For GATCCTAGAAAGGATC ((((((....)))))), the folding enthalpy in series [1] is -30.6 kcal/mol. Moreover, the Tm in series [2] was 48.5 °C.
In the case of GTGTACGAAAGTAGGCAC ((((((....)))..))), in series [1], the folding enthalpy was -16.5 kcal/mol. Besides, in series [2], the Tm is 32.8 °C.
On the same counts, the results for TTCAGGAAACTGAA (((((....))))) are -13.5 kcal/mol and 35.7 °C.
Turning to GGTCTCGAAAGAGGCACC ((((((....)))..))), the folding enthalpy in series [1] was -14.5 kcal/mol. The Tm in series [2] is 39.1 °C.
GTTGAGGGAAACCTCAGC (.(((((....))))).): in series [1], the folding enthalpy is -25.4 kcal/mol. Moreover, in series [2], the Tm stood at 46.3 °C.
As to GGCGCAGGAAACCACGCC ((((..(....)..)))), the folding enthalpy in series [1] was -35.3 kcal/mol. In addition, the Tm in series [2] turned out to be 47.3 °C.
As for GTAGTCGAAAGACGCTAC ((((((....)))..))), the folding enthalpy in series [1] is -14.2 kcal/mol. In addition, in series [2], the Tm was 36.1 °C.
